Experimental findings from ChEMBL document CHEMBL5046229 (Eur J Med Chem, 2022) are described below.

Calls of active or inactive are those of the source. No cut-off for these calls is given here.

The test system of data set [1] is D54 cell line. The data set is described as follows: Inhibition of AKT phosphorylation in human D-54 cells assessed as change in phosphorylated Akt level at 10 uM for 30 minutes in presence of PDGF by western blot analysis relative to control. The format is cell-based. Also on record: scale not given: the % may be the effect or the level left. The procedure, abridged:
(§1)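 A375 and D54 cells grown in DMEM with 10% FBS; SET-2 in RPMI with 20% FBS. Cells treated 30 min at 10 μM; A375 and D54 also received PDGF 50 ng/ml, which was omitted for SET-2. Cells lysed in RIPA with protease and phosphatase inhibitors, then SDS-PAGE/western blot for pAKT S473, pERK1/2 T202/Y204, total AKT and total ERK. Densitometry of phospho signal normalized to total protein, expressed as % of control. 3 independent experiments, mean ± SEM.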

A short description of data set [2]: Drug metabolism in JAK2V6175 transgenic myelofibrosis C57BL/6 mouse bone marrow at 325 mg/kg, po assessed as metabolite formation measured after 4 hrs by LC-MS/MS analysis. It is filed as ADME, organism-based. The conditions noted are these: in vivo. An outline of the steps:
(§2)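 Mice received a single oral dose of 325 mg/kg (n=4 per compound). Blood, spleen and bone marrow taken about 4 h later and homogenized. Extracts centrifuged at 10,000 × g and separated by reverse-phase C18 UPLC (0.1% formic acid water/acetonitrile gradient). Parent and metabolites quantified by MRM LC-MS/MS against internal-standard calibration (0.02–160 ng/mL, r² ≥ 0.99). Synthesized metabolite standards used for confirmation. Levels given as ng/g, mean ± SEM.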

Data set [3] is described as follows: Drug concentration in JAK2V6175 transgenic myelofibrosis C57BL/6 mouse bone marrow at 325 mg/kg, po measured after 4 hrs by LC-MS/MS analysis. The format is ADME, organism-based. The conditions noted are these: read-out: Ct. The procedure, abridged:
as §2

Data set [4] concerns A-375. Briefly: Inhibition of AKT phosphorylation in human A-375 cells assessed as change in phosphorylated Akt level at 10 uM for 30 minutes in presence of PDGF by western blot analysis relative to control. On the set-up: scale not given: the % may be the effect or the level left. The format is cell-based. An outline of the steps: as §1
Data set [5] deals with Spleen. Briefly: Effect of MAPK signalling pathway in JAK2V6175 transgenic myelofibrosis C57BL/6 mouse spleen assessed as reduction in […] phosphorylation at 325 mg/kg, po administered daily for 5 days by flow cytometry analysis. It is filed as functional, organism-based. The conditions noted are these: time 5.0 day. An outline of the steps:
(§3)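 JAK2V617F bone-marrow-transplant MF mice were dosed 325 mg/kg orally daily for 5 days, then sacrificed. Isolated cells stained intracellularly with APC-conjugated anti-pAKT (S473) or anti-pERK1/2 (T202/Y204). Mean fluorescence intensity measured by flow cytometry. Vehicle n=6, treated n=4; mean ± s.e.m., Welch's t-test.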

The nature of data set [6]: Drug metabolism in JAK2V6175 transgenic myelofibrosis C57BL/6 mouse blood at 325 mg/kg, po assessed as metabolite formation measured after 4 hrs by LC-MS/MS analysis. It is filed as ADME, organism-based. Conditions: in vivo. An outline of the steps:
as §2

Data set [7] relates to Mus musculus. The data set is described as follows: Antitumor activity against JAK2V6175 transgenic myelofibrosis C57BL/6 mouse cancer model assessed as reduction in spleen volume at 325 mg/kg, po administered daily for 4 days by magnetic resonance imaging analysis. It is filed as functional, organism-based. The conditions noted are these: time 4.0 day. An outline of the steps: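 Lethally irradiated C57BL/6 female recipients received 5 million mixed bone marrow cells (Mx1-Cre; JAK2V617F donor with WT, 1:9) and polyI:C twice 2 weeks after transplant. 325 mg/kg by oral gavage daily. Spleen volume by anatomic MRI at 7T after 4 days. Vehicle n=5, treated n=4; mean ± s.d., Welch's t-test.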

Data set [8] is described as follows: Drug concentration in JAK2V6175 transgenic myelofibrosis C57BL/6 mouse blood at 325 mg/kg, po measured after 4 hrs by LC-MS/MS analysis. It is filed as ADME, organism-based. Conditions: whole blood, read-out: Ct. The procedure, abridged:
as §2

Data set [9] concerns Spleen. Briefly: Effect in JAK2V6175 transgenic myelofibrosis C57BL/6 mouse spleen assessed as reduction in ERK1/2 phosphorylation at 325 mg/kg, po administered daily for 5 days by flow cytometry analysis. Conditions: time 5.0 day.
Data set [10] deals with D54 cell line. The data set is described as follows: Inhibition of ERK phosphorylation in human D-54 cells assessed as change in phosphorylated ERK level at 10 uM for 30 minutes in presence of PDGF by western blot analysis relative to control. The format is cell-based. On the set-up: scale not given: the % may be the effect or the level left. The procedure, abridged: as §1

Data set [11] deals with A-375. The data set is described as follows: Inhibition of ERK phosphorylation in human A-375 cells assessed as change in phosphorylated ERK level at 10 uM for 30 minutes in presence of PDGF by western blot analysis relative to control. It is filed as cell-based. Also on record: scale not given: the % may be the effect or the level left. The procedure, abridged:
as §1

Data set [12] relates to SET2. The data set is described as follows: Inhibition of ERK phosphorylation in human SET2 cells assessed as change in phosphorylated ERK level at 10 uM for 30 minutes in absence of PDGF by western blot analysis relative to control. On the set-up: scale not given: the % may be the effect or the level left.
Data set [13] concerns A-375. Briefly: Antiproliferative activity against human A-375 cells assessed as reduction in cell viability measured after 72 hrs by CellTiter-Fluor cell viability assay. Conditions: A-375, 72 h. It is filed as functional, cell-based. An outline of the steps:
(§4)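 Cells grown in DMEM or RPMI 1640 with 10% FBS (20% for SET-2), 37 °C, 5% CO₂. About 500–1,000 cells/well seeded and incubated 24 h, then exposed to final concentrations of 0.1–20 μM for 72 h. Viability read by fluorescence (CellTiter-Fluor). IC₅₀ calculated from 3 independent experiments in duplicate wells, reported as mean ± SEM.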

For data set [14], the system named is SET2. Briefly: Inhibition of AKT phosphorylation in human SET2 cells assessed as change in phosphorylated Akt level at 10 uM for 30 minutes in absence of PDGF by western blot analysis relative to control. Also on record: scale not given: the % may be the effect or the level left.
Data set [15] can be described thus: Drug concentration in JAK2V6175 transgenic myelofibrosis C57BL/6 mouse spleen at 325 mg/kg, po measured after 4 hrs by LC-MS/MS analysis. The format is ADME, organism-based. Conditions: read-out: Ct. The procedure, abridged: as §2
Data set [16] is described as follows: Drug metabolism in JAK2V6175 transgenic myelofibrosis C57BL/6 mouse spleen at 325 mg/kg, po assessed as metabolite formation measured after 4 hrs by LC-MS/MS analysis. Conditions: in vivo. The format is ADME, organism-based. The procedure, abridged:
as §2

Data set [17] deals with Spleen. Briefly: Effect of MAPK signalling pathway in JAK2V6175F transgenic myelofibrosis C57BL/6 mouse spleen assessed as reduction in ERK1/2 phosphorylation at 325 mg/kg, po daily for 5 days by flow cytometry analysis. The conditions noted are these: time 5.0 day. It is filed as functional, organism-based. An outline of the steps:
as §3

Data set [18] deals with D54 cell line. Briefly: Antiproliferative activity against human D54 cells assessed as reduction in cell viability measured after 72 hrs by CellTiter-Fluor cell viability assay. It is filed as functional, cell-based. The conditions noted are these: D54, 72 h. An outline of the steps:
as §4

The subject of data set [19] is SET-2. The data set is described as follows: Antiproliferative activity against human SET-2 cells assessed as reduction in cell viability measured after 72 hrs by CellTiter-Fluor cell viability assay. It is filed as functional, cell-based. The conditions noted are these: SET-2, 72 h. The procedure, abridged:
as §4

The test system of data set [20] is Spleen. The data set is described as follows: Effect of PI3K signalling pathway in JAK2V6175 transgenic myelofibrosis C57BL/6 mouse spleen assessed as reduction in AKT phosphorylation at 325 mg/kg, po administered daily for 5 days by flow cytometry analysis. The format is functional, organism-based. Conditions: time 5.0 day. The procedure, abridged:
as §3

In data set [21] the test system is Mus musculus. Briefly: Antitumor activity against JAK2V6175 transgenic myelofibrosis C57BL/6 mouse cancer model assessed as reduction in spleen weight at 325 mg/kg, po administered daily for 5 days. On the set-up: scale not given: the % may be the effect or the level left. The conditions noted are these: time 5 day.
For data set [22], the target named is Phosphatidylinositol 4,5-bisphosphate 3-kinase catalytic subunit gamma isoform (Homo sapiens, UniProt P48736). Briefly: Inhibition of human PI3Kgamma by TR-FRET based Adapta assay.
Chain of Phosphatidylinositol 4,5-bisphosphate 3-kinase catalytic subunit gamma isoform (P48736 whole entry, canonical isoform): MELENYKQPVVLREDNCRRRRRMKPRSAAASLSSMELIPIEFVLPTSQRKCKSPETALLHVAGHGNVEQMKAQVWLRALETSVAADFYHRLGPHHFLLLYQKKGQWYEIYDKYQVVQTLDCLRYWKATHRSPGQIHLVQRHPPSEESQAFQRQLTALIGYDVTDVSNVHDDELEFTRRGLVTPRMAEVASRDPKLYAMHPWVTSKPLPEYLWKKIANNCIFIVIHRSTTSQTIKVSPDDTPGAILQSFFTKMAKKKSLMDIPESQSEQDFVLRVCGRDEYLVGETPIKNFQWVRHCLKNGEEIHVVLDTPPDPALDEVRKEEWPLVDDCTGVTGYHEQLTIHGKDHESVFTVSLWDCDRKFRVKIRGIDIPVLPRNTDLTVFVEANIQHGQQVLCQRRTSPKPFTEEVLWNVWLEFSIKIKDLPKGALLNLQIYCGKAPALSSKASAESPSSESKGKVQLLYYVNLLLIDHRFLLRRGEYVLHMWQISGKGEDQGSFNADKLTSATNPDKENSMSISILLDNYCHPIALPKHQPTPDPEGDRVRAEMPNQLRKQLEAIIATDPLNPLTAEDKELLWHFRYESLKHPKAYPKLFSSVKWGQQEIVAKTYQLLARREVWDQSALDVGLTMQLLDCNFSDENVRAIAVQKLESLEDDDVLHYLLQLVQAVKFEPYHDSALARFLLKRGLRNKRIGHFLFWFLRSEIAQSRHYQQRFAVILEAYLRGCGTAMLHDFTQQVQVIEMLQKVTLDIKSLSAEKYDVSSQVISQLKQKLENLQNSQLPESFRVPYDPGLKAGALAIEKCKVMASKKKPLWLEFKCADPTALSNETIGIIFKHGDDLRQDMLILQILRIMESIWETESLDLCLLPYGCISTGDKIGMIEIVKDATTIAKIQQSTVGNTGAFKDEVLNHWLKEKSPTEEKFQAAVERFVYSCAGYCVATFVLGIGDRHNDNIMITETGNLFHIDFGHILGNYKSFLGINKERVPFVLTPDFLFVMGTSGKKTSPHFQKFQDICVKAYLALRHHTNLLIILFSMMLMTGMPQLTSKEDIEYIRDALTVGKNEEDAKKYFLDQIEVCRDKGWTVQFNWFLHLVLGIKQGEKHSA
For data set [23], the target named is T1, Phosphatidylinositol 4,5-bisphosphate 3-kinase catalytic subunit delta isoform (Homo sapiens, UniProt O00329).
T1 sequence (O00329 whole entry): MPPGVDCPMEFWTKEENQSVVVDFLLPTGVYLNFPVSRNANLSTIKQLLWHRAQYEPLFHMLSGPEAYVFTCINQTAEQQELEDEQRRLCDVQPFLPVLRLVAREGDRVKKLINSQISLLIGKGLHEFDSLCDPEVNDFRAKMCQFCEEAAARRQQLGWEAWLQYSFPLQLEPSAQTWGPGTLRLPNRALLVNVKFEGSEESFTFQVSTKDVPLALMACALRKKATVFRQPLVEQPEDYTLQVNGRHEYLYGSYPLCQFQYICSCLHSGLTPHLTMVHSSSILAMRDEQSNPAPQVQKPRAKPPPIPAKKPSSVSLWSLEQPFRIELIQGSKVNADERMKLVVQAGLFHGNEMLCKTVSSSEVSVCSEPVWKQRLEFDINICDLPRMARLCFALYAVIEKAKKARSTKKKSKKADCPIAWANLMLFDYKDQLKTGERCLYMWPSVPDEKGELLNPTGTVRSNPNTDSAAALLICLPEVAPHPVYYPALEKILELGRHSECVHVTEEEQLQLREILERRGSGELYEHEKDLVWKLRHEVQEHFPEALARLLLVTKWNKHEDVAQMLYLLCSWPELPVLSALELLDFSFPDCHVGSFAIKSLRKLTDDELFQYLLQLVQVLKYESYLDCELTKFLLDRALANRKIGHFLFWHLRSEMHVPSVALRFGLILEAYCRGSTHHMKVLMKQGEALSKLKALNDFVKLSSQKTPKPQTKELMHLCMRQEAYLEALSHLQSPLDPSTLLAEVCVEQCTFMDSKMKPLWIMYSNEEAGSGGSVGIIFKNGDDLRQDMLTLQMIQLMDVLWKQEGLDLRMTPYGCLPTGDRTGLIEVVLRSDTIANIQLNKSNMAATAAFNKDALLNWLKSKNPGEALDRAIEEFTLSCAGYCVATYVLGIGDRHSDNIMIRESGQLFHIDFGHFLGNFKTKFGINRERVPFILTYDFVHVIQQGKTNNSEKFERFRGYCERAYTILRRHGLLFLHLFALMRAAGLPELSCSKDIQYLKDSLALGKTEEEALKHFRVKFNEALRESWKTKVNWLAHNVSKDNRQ
The data set is described as follows: Inhibition of human PI3Kdelta by TR-FRET based Adapta assay.

The target in data set [24] is Phosphatidylinositol 4,5-bisphosphate 3-kinase catalytic subunit beta isoform (Homo sapiens, UniProt P42338). Briefly: Inhibition of human PI3Kbeta by TR-FRET based Adapta assay.
Chain of Phosphatidylinositol 4,5-bisphosphate 3-kinase catalytic subunit beta isoform (P42338 whole entry, canonical isoform): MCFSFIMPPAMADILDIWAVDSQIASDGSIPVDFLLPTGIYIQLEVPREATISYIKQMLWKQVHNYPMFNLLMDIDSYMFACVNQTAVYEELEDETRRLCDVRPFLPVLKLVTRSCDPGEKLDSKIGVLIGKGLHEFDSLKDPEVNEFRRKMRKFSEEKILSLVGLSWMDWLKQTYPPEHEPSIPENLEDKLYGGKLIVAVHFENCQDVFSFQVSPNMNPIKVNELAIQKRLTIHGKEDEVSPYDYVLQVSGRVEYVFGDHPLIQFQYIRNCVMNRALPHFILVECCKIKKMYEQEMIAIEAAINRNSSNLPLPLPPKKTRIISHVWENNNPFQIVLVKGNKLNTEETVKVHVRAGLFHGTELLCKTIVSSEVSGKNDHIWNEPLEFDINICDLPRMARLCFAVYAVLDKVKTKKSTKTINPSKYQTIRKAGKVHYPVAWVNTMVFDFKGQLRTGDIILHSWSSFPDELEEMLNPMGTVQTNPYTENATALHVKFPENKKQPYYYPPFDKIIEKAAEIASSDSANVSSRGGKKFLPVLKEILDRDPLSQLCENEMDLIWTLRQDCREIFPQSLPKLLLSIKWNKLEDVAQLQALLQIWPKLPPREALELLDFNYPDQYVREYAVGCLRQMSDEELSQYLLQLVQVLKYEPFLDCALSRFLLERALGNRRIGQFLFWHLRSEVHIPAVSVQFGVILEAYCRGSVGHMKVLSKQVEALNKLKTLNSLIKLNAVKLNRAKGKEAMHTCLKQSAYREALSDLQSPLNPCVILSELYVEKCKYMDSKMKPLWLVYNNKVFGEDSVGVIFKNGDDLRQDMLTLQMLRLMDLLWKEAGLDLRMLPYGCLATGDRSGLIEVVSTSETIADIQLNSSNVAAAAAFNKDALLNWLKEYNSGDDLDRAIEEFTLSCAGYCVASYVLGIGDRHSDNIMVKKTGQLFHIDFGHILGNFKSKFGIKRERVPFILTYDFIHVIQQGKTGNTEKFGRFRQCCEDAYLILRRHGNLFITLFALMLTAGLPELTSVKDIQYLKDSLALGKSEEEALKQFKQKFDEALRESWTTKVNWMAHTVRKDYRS
The target in data set [25] is Dual specificity mitogen-activated protein kinase kinase 1 (Homo sapiens, UniProt Q02750). Briefly: Inhibition of human MEK-1 by Lanthascreen TR-FRET assay.
Chain of Dual specificity mitogen-activated protein kinase kinase 1 (Q02750 whole entry, canonical isoform): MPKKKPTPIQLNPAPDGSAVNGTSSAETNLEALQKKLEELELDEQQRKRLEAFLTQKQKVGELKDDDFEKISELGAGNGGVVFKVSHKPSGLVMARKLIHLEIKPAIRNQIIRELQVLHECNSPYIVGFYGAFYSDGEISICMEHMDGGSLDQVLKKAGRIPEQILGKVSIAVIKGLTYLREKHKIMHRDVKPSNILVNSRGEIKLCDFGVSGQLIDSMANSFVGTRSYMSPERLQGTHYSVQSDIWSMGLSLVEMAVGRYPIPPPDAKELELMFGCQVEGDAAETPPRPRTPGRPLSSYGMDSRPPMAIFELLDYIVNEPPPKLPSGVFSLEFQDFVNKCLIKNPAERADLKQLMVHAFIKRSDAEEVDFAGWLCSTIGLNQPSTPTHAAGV
The target in data set [26] is Phosphatidylinositol 4,5-bisphosphate 3-kinase catalytic subunit alpha isoform (Homo sapiens, UniProt P42336). Briefly: Inhibition of human PI3Kalpha by TR-FRET based Adapta assay.
Chain of Phosphatidylinositol 4,5-bisphosphate 3-kinase catalytic subunit alpha isoform (P42336 whole entry, canonical isoform): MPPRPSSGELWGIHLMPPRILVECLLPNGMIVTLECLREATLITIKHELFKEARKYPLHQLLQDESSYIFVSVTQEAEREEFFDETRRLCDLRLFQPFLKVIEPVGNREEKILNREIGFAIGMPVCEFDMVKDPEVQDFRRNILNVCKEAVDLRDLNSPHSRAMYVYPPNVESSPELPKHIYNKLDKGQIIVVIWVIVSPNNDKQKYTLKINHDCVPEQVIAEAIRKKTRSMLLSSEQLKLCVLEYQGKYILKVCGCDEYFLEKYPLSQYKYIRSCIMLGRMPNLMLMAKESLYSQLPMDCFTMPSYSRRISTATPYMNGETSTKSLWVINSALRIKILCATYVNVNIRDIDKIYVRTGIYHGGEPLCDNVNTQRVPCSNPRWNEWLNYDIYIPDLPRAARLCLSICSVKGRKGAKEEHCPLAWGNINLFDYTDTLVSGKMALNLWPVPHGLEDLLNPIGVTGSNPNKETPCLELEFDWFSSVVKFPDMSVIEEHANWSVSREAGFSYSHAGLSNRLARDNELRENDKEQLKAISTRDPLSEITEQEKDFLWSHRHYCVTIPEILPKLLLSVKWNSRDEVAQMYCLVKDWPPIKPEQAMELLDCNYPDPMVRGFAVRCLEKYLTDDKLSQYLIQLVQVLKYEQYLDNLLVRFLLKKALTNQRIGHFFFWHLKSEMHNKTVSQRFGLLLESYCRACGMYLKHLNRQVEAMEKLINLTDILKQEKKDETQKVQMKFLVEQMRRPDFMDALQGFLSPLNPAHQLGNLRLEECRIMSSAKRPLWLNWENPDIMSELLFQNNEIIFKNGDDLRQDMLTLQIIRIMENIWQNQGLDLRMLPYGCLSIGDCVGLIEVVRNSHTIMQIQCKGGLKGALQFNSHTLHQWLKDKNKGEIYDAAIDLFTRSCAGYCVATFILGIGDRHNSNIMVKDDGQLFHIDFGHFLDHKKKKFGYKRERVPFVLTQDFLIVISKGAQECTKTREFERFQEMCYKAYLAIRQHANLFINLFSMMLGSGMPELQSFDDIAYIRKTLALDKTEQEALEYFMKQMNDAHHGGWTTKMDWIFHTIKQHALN

On to `O=C(NOCCOCCOCCOCCN(CCO)c1nc(N2CCOCC2)nc(-n2c(C(F)F)nc3ccccc32)n1)c1ccc(F)c(F)c1Nc1ccc(I)cc1F`, for which the Activity was 65.3% in [1]; 70.8% in data set [4]; 87.3% in data set [10]; 96% in [11]; 90% in data set [12]; 54.8% in [14]. For the same molecule, the Activity in data set [21] is listed as 53%. The Drug metabolism result in data set [2], in data set [6] and in data set [16] was “Metabolite_Detected” in each case. Also, the concentration at 4 h in [3], in data set [8] and in data set [15] was 2000 ng/g in each case. For the same molecule, the inhibition entry in [5], in data set [9], in [17] and in [20] was “Active” throughout. The result in [7] was Active. Moreover, the IC50 in data set [13] was found to be 8.5 µM; in data set [18], 9.9 µM; in [19], 7 µM.

For `O=C(NOCCOCCOCCOCCNc1nc(N2CCOCC2)nc(-n2c(C(F)F)nc3ccccc32)n1)c1ccc(F)c(F)c1Nc1ccc(I)cc1F`, the Activity was 22.5% in data set [1]; 23.7% in data set [4]; 66.4% in data set [10]; 85.5% in data set [11]; 76.8% in data set [12]; 28.9% in [14]. Further, in [21], the Activity amounted to 35%. In addition, the Drug metabolism result in data set [2], in [6] and in data set [16] was “Metabolite_Detected” throughout. Besides, the concentration at 4 h in [3], in data set [8] and in data set [15] was 2000 ng/g in each case. Besides, the inhibition entry in data set [5], in [9], in [17] and in [20] was “Active” throughout. In data set [7], the result was Active. Further, the IC50 was determined as 2.74 µM in data set [22]; 0.236 µM in data set [23]; 1.54 µM in data set [24]; 10.7 µM in [13]; 0.124 µM in data set [25]; 0.13 µM in [26]. In addition, the IC50 is 17.3 µM in [18] and 10.7 µM in [19].
